Laboratory results taken from ChEMBL document CHEMBL1126276, “Synthesis and antimalarial properties of 1-imino derivatives of 7-chloro-3-substituted-3,4-dihydro-1,9(2H,10H)-acridinediones and related structures” (J Med Chem, 1992).

Assays:
Assay type in all cases: functional
[1] = system: Plasmodium berghei; assay: (§1) Antimalarial activity in Plasmodium berghei infected mice (Mus musculus) after 40 mg/kg subcutaneous dose
Method in brief: (§2)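 […] in mice infected with a normal drug-sensitive P. berghei strain. Compound dissolved or suspended in sesame or peanut oil, given as a single subcutaneous dose 72 h postinfection.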

[2] = system: Plasmodium berghei; assay: Antimalarial activity in Plasmodium berghei infected mice (Mus musculus) after subcutaneous 640 mg/kg dose
Method in brief: (§3)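 Normal drug-sensitive P. berghei strain in mice. Compound dissolved or suspended in sesame or peanut oil, given parenterally as a single subcutaneous dose 72 h postinfection.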

[3] = system: Plasmodium berghei; assay: as §1; method in brief: as §3; remark: listed apart in the source
[4] = system: Plasmodium berghei; assay: (§4) Antimalarial activity in Plasmodium berghei infected mice (Mus musculus) after 80 mg/kg subcutaneous dose; method in brief: as §3
[5] = system: Plasmodium berghei; assay: Antimalarial activity in Plasmodium berghei infected mice (Mus musculus) after 20 mg/kg subcutaneous dose; method in brief: as §2
[6] = system: Plasmodium berghei; assay: Antimalarial activity in Plasmodium berghei infected mice (Mus musculus) after subcutaneous 320 mg/kg dose; method in brief: as §3
[7] = system: Plasmodium berghei; assay: Antimalarial activity in Plasmodium berghei infected mice (Mus musculus) after subcutaneous 160 mg/kg dose; method in brief: as §3
[8] = system: Plasmodium berghei; assay: Antimalarial activity in Plasmodium berghei infected mice (Mus musculus) after 320 mg/kg subcutaneous dose; method in brief: as §2
[9] = system: Plasmodium berghei; assay: as §4; method in brief: as §2; remark: listed apart in the source
[10] = system: Plasmodium berghei; assay: Antimalarial activity in Plasmodium berghei infected mice (Mus musculus) after 160 mg/kg subcutaneous dose; method in brief: as §2
[11] = system: Plasmodium berghei; assay: Antimalarial activity Plasmodium berghei infected mice (Mus musculus) after 640 mg/kg subcutaneous dose; method in brief: as §2

| Structure (SMILES) | Delta mean survival time [1] | No. of cured mice [2] | No. of cured mice [3] | No. of cured mice [4] | Delta mean survival time [5] | No. of cured mice [6] | No. of cured mice [7] | Delta mean survival time [8] | Delta mean survival time [9] | Delta mean survival time [10] | Delta mean survival time [11] | Delta mean survival time ([1]; 40 mg/kg) | No. of cured mice ([3]; 40 mg/kg) | Delta mean survival time ([9]; 80 mg/kg) | Delta mean survival time ([5]; 20 mg/kg) |
| --- | --- | --- | --- | --- | --- | --- | --- | --- | --- | --- | --- | --- | --- | --- | --- |
| CC1C(=O)c2c(nc3ccc(Cl)cc3c2O)CC1c1ccc(Cl)c(Cl)c1 (stereo unspecified) | 10.8 | 5 | 3 | 5 | 8.2 | 5 | 5 | – | – | – | – | – | – | – | – |
| CCN(CC)CC/N=C1\CC(c2ccc(C(F)(F)F)cc2)Cc2nc3ccc(Cl)cc3c(O)c21 (stereo unspecified) | 17.6 | 5 | 3 | – | – | – | 5 | – | – | – | – | – | – | – | – |
| CN(C)CCC/N=C1\CC(c2ccccc2)Cc2c1c(=O)c1cc(Cl)ccc1n2O (stereo unspecified) | 0.6 | 5 | – | – | – | – | – | 8.8 | 1.2 | 4.2 | – | – | – | – | – |
| CN(C)CCC/N=C1\CC(c2ccc(Cl)c(C(F)(F)F)c2)Cc2nc3ccc(Cl)cc3c(O)c21 (stereo unspecified) | 8.7 | 5 | 4 | 5 | 7.5 | 5 | 5 | – | – | – | – | – | – | – | – |
| CN(C)CCC/N=C1\CC(c2cccc3ccccc23)Cc2c1c(=O)c1cc(Cl)ccc1n2O (stereo unspecified) | 2.6 | 5 | – | – | – | 4 | 1 | 4.7 | 7.1 | 9.3 | – | – | – | – | – |
| CCCCN(CCCC)CC/N=C1\CC(c2cccc(C(F)(F)F)c2)Cc2c1c(=O)c1cc(Cl)ccc1n2O (stereo unspecified) | 9.6 | 5 | 1 | – | 5.4 | 5 | 3 | – | 7 | 11.6 | – | – | – | – | – |
| C=CCNCC/N=C1\CC(c2cccc(C(F)(F)F)c2)Cc2c1c(=O)c1cc(Cl)ccc1n2O (stereo unspecified) | 5.9 | 5 | 2 | 1 | 3 | 5 | 5 | – | 9.4 | – | – | – | – | – | – |
| CCN(CC)C1CCC(/N=C2\CC(c3ccc(Cl)c(Cl)c3)Cc3c2c(=O)c2cc(Cl)ccc2n3O)CC1 (stereo unspecified) | 5.6 | 5 | – | – | – | 3 | 5 | 12.1 | 7.2 | – | – | – | – | – | – |
| CN(C)CCC/N=C1\CC(c2ccc(Cl)c(Cl)c2)Cc2nc3ccc(Cl)cc3c(O)c21 (stereo unspecified) | 9.8 | 5 | 3 | 4 | 9.2 | 5 | 5 | – | 11.8 | – | – | – | – | – | – |
| C=CCn1c2c(c(=O)c3cc(Cl)ccc31)C(=O)CC(c1ccc(C(F)(F)F)cc1)C2 (stereo unspecified) | 8.5 | 4 | 1 | – | – | – | – | – | – | 12.6 | 15 | – | – | – | – |
| CN(C)CCC/N=C1\CC(c2ccc(C(F)(F)F)cc2)Cc2nc3ccc(Br)cc3c(O)c21 (stereo unspecified) | 9.3 | 2 | 1 | 5 | 6 | 5 | 5 | – | – | – | 25.7 | – | – | – | – |
| CCN(CC)CCC/N=C1\CC(c2ccc(Cl)c(Cl)c2)Cc2c1c(=O)c1cc(Cl)ccc1n2O (stereo unspecified) | 3.5 | 5 | – | 2 | 5.8 | 5 | 4 | – | 11.7 | 12.7 | – | – | – | – | – |
| O=c1c2c(n(O)c3ccc(Cl)cc13)CC(c1cccc(C(F)(F)F)c1)C/C2=N\Cc1ccc(Cl)c(Cl)c1 (stereo unspecified) | – | 5 | – | – | – | 2 | – | 11.5 | 4.4 | 8.4 | – | – | – | – | – |
| CC1/C(=N\CCCN(C)C)c2c(nc3ccc(Cl)cc3c2O)CC1c1ccc(Cl)c(Cl)c1 (trans isomer) | – | – | – | 4 | – | 5 | 5 | – | – | – | – | 7.2 | 1 | 15 | 5.3 |
| CN(C)CCC/N=C1\CC(c2ccc(Cl)c(Cl)c2)Cc2c1c(=O)c1cc(Cl)ccc1n2O (stereo unspecified) | 12.7 | 5 | 3 | 3 | 7.1 | 5 | 5 | – | 17.2 | – | – | – | – | – | – |
| CN(C)CCC/N=C1\CC(c2c(Cl)cccc2Cl)Cc2c1c(=O)c1cc(Cl)ccc1n2O (stereo unspecified) | 1.2 | 5 | – | – | – | 1 | 1 | 7.2 | 4.1 | 9.4 | – | – | – | – | – |

| Structure (SMILES) | Delta mean survival time [1] | No. of cured mice [2] | No. of cured mice [3] | No. of cured mice [4] | Delta mean survival time [5] | No. of cured mice [6] | No. of cured mice [7] | Delta mean survival time [8] | Delta mean survival time [9] | Delta mean survival time [10] | Delta mean survival time [11] | Delta mean survival time ([1]; 40 mg/kg) | No. of cured mice ([3]; 40 mg/kg) | Delta mean survival time ([9]; 80 mg/kg) | Delta mean survival time ([5]; 20 mg/kg) |
| --- | --- | --- | --- | --- | --- | --- | --- | --- | --- | --- | --- | --- | --- | --- | --- |
| NCC/N=C1\CC(c2ccc(Cl)cc2Cl)Cc2nc3ccc(Cl)cc3c(O)c21 (stereo unspecified) | – | 5 | 5 | – | – | – | 5 | – | – | – | – | – | – | – | – |
| CC(C/N=C1\CC(c2cccc(C(F)(F)F)c2)Cc2c1c(=O)c1cc(Cl)ccc1n2O)N(C)C (stereo unspecified) | 11.9 | 5 | 1 | – | 4 | 5 | 2 | – | 9.2 | 8.6 | – | – | – | – | – |
| CN(C)CCC/N=C1/c2c([nH]c3ccc(Cl)cc3c2=O)CC(c2ccc(Cl)c(Cl)c2)C1c1ccccc1 (stereo unspecified) | 7.7 | 5 | – | 1 | 3.1 | 5 | 2 | – | 14.2 | 12.2 | – | – | – | – | – |
| CN(C)CCC/N=C1\CC(c2cccc(Br)c2)Cc2c1c(=O)c1cc(Cl)ccc1n2O (stereo unspecified) | 1.6 | 5 | – | – | – | 2 | – | 10.2 | 5.3 | 9.4 | – | – | – | – | – |
| CCCC/N=C1\CC(c2ccc(C(F)(F)F)cc2)Cc2c1c(=O)c1cc(Cl)ccc1n2O (stereo unspecified) | 8.5 | 5 | 1 | 3 | 5.3 | 5 | 5 | – | 10.2 | – | – | – | – | – | – |
| O=c1c2c(n(O)c3ccc(Cl)cc13)CC(c1ccc(Cl)c(Cl)c1)C/C2=N\CCCN(CCO)CCO (stereo unspecified) | 5.6 | 5 | – | 1 | 1.2 | 5 | 4 | – | 7.9 | 10.6 | – | – | – | – | – |
| CCN1CCCC(/N=C2\CC(c3ccc(Cl)c(Cl)c3)Cc3c2c(=O)c2cc(Cl)ccc2n3O)C1 (stereo unspecified) | – | 5 | – | – | – | 4 | 2 | 8.8 | 7.2 | 8.3 | – | – | – | – | – |
| CCN(CC)CCCC(C)/N=C1\CC(c2ccc(Cl)c(Cl)c2)Cc2c1c(=O)c1cc(Cl)ccc1n2O (stereo unspecified) | 6.1 | 5 | 1 | 1 | – | 5 | 5 | – | 9.6 | – | – | – | – | – | – |
| CC(C)C1CC(=O)c2c(n(O)c3ccc(Cl)cc3c2=O)C1 (stereo unspecified) | 0.3 | 5 | – | – | 0.1 | – | – | 8.3 | 1.7 | 3.5 | – | – | – | – | – |
| CN(C)CCC/N=C1\CC(c2ccc(N(C)C)cc2)Cc2c1c(=O)c1cc(Cl)ccc1n2O (stereo unspecified) | – | 5 | – | – | – | 3 | – | 7.4 | 0.9 | 6.8 | – | – | – | – | – |
| CC(C/N=C1\CC(c2ccc(C(F)(F)F)cc2)Cc2nc3ccc(Cl)cc3c(O)c21)N(C)C (stereo unspecified) | – | 5 | 5 | – | – | – | 5 | – | – | – | – | – | – | – | – |
| CN(C)c1ccc(C2CC(=O)c3c(n(O)c4ccc(Cl)cc4c3=O)C2)cc1 (stereo unspecified) | 1.6 | 5 | – | – | – | 3 | 1 | 6.8 | 5.8 | 6.6 | – | – | – | – | – |
| O=C1CC(c2ccc(F)cc2)Cc2c1c(=O)c1cc(Cl)ccc1n2O (stereo unspecified) | 19.4 | 5 | 2 | 4 | 5 | 5 | 4 | – | 9.8 | 8.8 | – | – | – | – | – |
| CCN(CC)CCCCCCC/N=C1\CC(c2ccc(C(F)(F)F)cc2)Cc2nc3ccc(Cl)cc3c(O)c21 (stereo unspecified) | 9.6 | 3 | 4 | – | – | – | 3 | – | – | 23.1 | 0.1 | – | – | – | – |
| CN(C)CCC/N=C1\CC(c2ccc(Cl)cc2Cl)Cc2nc3c(Cl)ccc(Cl)c3c(O)c21 (stereo unspecified) | – | – | – | – | 1.2 | – | – | 0 | 0 | – | – | – | – | – | – |
